Assay outcomes (PubChem BioAssay)
In the library only some 4.1% were active in any assay of this set; here they are far more common.
KCNK9 inh: KCNK9 potassium channel inhibitors, primary screen, HEK293 cells, thallium flux. Potassium channel subfamily K member 9 (Homo sapiens), Q9NPC2. FluxOR thallium flux fluorescence; active compounds read low. B-score at 10 µM. 1.2% of 310,000 active;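 active = ratio B-score over 3 SD below the library mean, with starting fluorescence within 5 SD of its mean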;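 also: negative B-score means less thallium flux so channel inhibition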
Target sequence (Q9NPC2 whole entry, looked up): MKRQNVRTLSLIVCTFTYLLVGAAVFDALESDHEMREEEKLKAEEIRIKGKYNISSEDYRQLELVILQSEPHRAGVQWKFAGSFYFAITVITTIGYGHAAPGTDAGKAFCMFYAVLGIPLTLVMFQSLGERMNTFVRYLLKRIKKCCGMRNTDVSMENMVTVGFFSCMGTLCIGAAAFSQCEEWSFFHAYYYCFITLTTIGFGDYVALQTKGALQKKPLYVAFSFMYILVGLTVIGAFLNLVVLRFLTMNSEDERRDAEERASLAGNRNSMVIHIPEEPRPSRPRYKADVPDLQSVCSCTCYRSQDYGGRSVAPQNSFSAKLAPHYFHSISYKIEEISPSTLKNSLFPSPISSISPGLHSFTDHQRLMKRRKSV
KCNK3 block: human KCNK3 channel inhibitors, primary screen, CHO cells, FluxOR thallium flux, B-score. FluxOR fluorescence; active compounds read low. AID 602410, 2012. B-score at 10 µM. 0.84% of 340,000 active;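 active = B-score under library mean minus 4 SD, starting fluorescence ratio at most library mean plus 5 SD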;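 also: more negative B-score means stronger inhibition of thallium flux through KCNK3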
Cl transport mod: KCC2 cotransporter modulators, thallium flux, primary screen, cell-based, HEK293 KCC2, FluoZin-2 fluorescence, MLSMR. Solute carrier family 12 member 5 (Homo sapiens), Q9H2X9. KCC2 cells, thallium flux FluoZin-2 fluorescence. B-score of Tl+ flux slope (higher = more flux/activation; lower = inhibition) at 10 µM. 2.2% of 190,000 active;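 active = thallium flux slope and its plate-corrected score both differing from the plate sample mean at a set confidence after two filtering rounds, in either direction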;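 also: slope of fluorescence scaled to starting intensity during 10 to 20 s after thallium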
hERG rescue: hERG rescue from dofetilide block, primary screen, cell-based, CHO-hERG, FluxOR thallium flux, dofetilide IC70; activation (rescue from dofetilide block), less the hit threshold, % at 10 µM; Voltage-gated inwardly rectifying potassium channel KCNH2 (Homo sapiens), Q12809; dofetilide IC70 present; 0.51% of 310,000 active;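 active = activation above the mean of controls blocked by dofetilide plus 5 SD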;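 also: thallium influx through hERG after potassium depolarization seen as dye fluorescence rise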
KCNQ1 inh: inhibitors of human KCNQ1 channel, primary screen, cell-based, thallium flux, high-throughput. CHO-K1 KCNQ1, FluxOR thallium flux fluorescence; active compounds read high. B-score at 10 µM. 1.3% of 310,000 active. Potassium voltage-gated channel subfamily KQT member 1 (Homo sapiens), P51787. AID 2642, 2010;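 active = compounds whose thallium flux B-score, printed positive for inhibition, exceeds three library SD while starting fluorescence stays within three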;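 also: channel opened by potassium depolarization with thallium stimulus after 20 min compound exposure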
KCNQ1 pot: potentiators or activators of KCNQ1 channel, primary screen, cell-based, thallium flux, high-throughput | Potassium voltage-gated channel subfamily KQT member 1 (Homo sapiens), P51787 | AID 2648, 2010 | CHO-K1 KCNQ1, thallium flux FluxOR fluorescence; active compounds read high | B-score at 10 µM | 0.35% of 310,000 active;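 active = fluorescence ratio B-score, a plate-corrected score, at least three library SD, with initial intensity B-score within 5 SD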
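assay system = CHO-K1 cells stably expressing KCNQ1 | medium = assay buffer, equal DMSO in all wells | timing = 37 °C overnight plating, 90-min dark dye load, 20-min compound pretreatment | measured by = kinetic FluxOR thallium fluorescence, 10-s 1-Hz baseline, 110-s post-stimulus read | measure = fluorescence change relative to baseline, converted to B score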
KCNK9 block conf: KCNK9 potassium channel inhibitors, confirmation, HEK293 cells, thallium flux, duplicate | shares compounds with KCNK9 inh | FluxOR thallium flux fluorescence | inhibition, % at 10 µM | 43% of 4,900 active;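 active = thallium signal inhibited by more than 5 SD of the compound-free buffer control wells, on both duplicate plates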;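 also: 0% = assay buffer control wells without compound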
Kir2-1 spec: mouse Kir2.1 channel inhibition, confirmation, selectivity assay for KCNK9 modulator project, cell-based, HEK293, thallium flux; shares compounds with KCNK9 inh; Kir2.1 cells, FluxOR thallium flux fluorescence; inhibition, % at 10 µM; 4% of 4,900 active;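 active = thallium signal drop more than 5 SD beyond the mean of the no-compound control wells, seen in both duplicate plates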;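 also: signal is fluorescence rise after thallium addition divided by baseline fluorescence; plate controls were assay buffer only for no effect and full block by chlorpromazine control for full effect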
KCNK9 uninduced: thallium flux in non-induced HEK293 cells, confirmation, counter-screen for KCNK9 inhibitor project, cell-based, second counter screen, non-induced KCNK9-HEK293. shares compounds with KCNK9 inh. FluxOR thallium flux. inhibition, % at 10 µM. 40% of 4,900 active;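 active = thallium signal drop beyond 5 SD of the untreated control mean, on both duplicate plates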;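 also: plate controls were buffer only IC0 wells for no effect and SID17386958 at its maximal inhibitory level for full effect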
* marks the source's active call; other numbers are inactive results; i = inactive; . = no result given.

SMILES	KCNK9 inh	KCNK3 block	Cl transport mod	hERG rescue	KCNQ1 inh	KCNQ1 pot	KCNK9 block conf	Kir2-1 spec	KCNK9 uninduced
O=C(CNC(c1ccccc1)c1ccccc1)Nc1cc([N+](=O)[O-])ccc1Cl	-9.2*	i	0.63	-10	i	i	69%*	i	41%*
O=C(Nc1cccc2ccccc12)c1cn(-c2ccccc2)nc1-c1cccs1	-10*	-9.5*	-0.3	-12	i	i	50%*	i	24%*
O=Nc1nc2ncccn2c1-c1ccccc1	.	i	.	.	.	.	.	.	.
CCOc1nc(C)cc(C)c1S(=O)(=O)c1cccc(C)c1	i	.	-0.93	-11	i	i	.	.	.
O=C(CSc1nc(N2CCCCC2)nc(N2CCCCC2)n1)N1CCN(c2ccccc2)CC1	i	i	0.39	-2	i	i	i	i	i
CCOC(=O)C1CCN(Cc2coc3c(Cl)cc(Cl)cc3c2=O)CC1	i	i	0.54	-10	i	i	i	i	i
CCOC(=O)C(C#N)(Cc1cc(OC)cc(OC)c1)Cc1cc(OC)cc(OC)c1	-14*	i	.	-6	i	i	56%*	i	46%*
CC1=NN(c2ccc(C(=O)O)cc2)C(=O)/C1=C/c1ccc(-c2ccccc2F)o1	i	i	.	-7	i	i	i	i	i
O=C(CSc1ccncc1)Nc1ccc2ccccc2c1	i	i	0.11	-9	i	i	.	.	.
COc1ccccc1Nc1nc(-c2cccc(N3C(=O)c4ccccc4C3=O)c2)cs1	i	i	0.21	-1	i	i	i	i	i
CC[n+]1c(/C=C(\C)SC)sc2ccccc21	i	i	.	-1	i	i	.	.	.
CC(=O)c1ccc(N(CC(=O)NC2CCCC2)C(=O)c2csnn2)cc1	i	i	.	-5	i	i	.	.	.
c1ccc(C2CCC3(CC2)Oc2ccccc2C2CC(c4cccnc4)=NN23)cc1 (stereo not drawn)	-9.3*	.	-0.38	-9	i	i	50%*	i	41%*
CC(C)(C)n1nnnc1C(c1cccs1)N1CCCc2ccccc21 (stereo not drawn)	-9.9*	i	0.34	-7	i	i	i	i	i
CCN(C(=O)COC(=O)c1ccc(Cl)cc1N)C1CCCCC1	i	i	0.89	-13	i	i	i	i	i
CCCCOC(=O)Nc1cc(Cl)ccc1C	-13*	i	-0.07	-9	i	i	32%*	i	i
CC(C)NC(=S)n1cc(C(=O)c2cc(Cl)cc(Cl)c2O)cn1	i	i	.	-8	i	i	.	.	.
COc1cc(CC(=O)OCC(=O)N(C)C2CCCCC2)cc(OC)c1OC	.	i	.	.	.	.	.	.	.
Cc1occc1C(=O)NCCCCNC(=O)c1ccoc1C	i	i	.	-9	i	i	.	.	.
